Measurements reported in ChEMBL document CHEMBL3271979, “Inhibition of solid tumors by nitrosoureas. 1. Lewis lung carcinoma” (1977).
Activity calls are given as the source filed them. The calls are words filed in the database; no cut-off is given here.

Tests used:
Mus musculus [1] = assay: Antitumor activity against mouse advanced Lewis lung carcinoma allografted in ip dosed BDF1 mouse assessed as disease cure administered as single dose on day 6 or 7 post-tumor implantation; type: functional, organism-based
Method in brief: (§1)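 BDF1 mice (C57Blk/6 × DBA/2) implanted sc by trocar with Lewis lung tumor fragments of about 40 mg, taken only from bacteriologically sterile donor tumors. Mice bearing tumors of about 400 mg (day 6-7) were selected. Each received a single ip dose on day 7, at or below the LD10 in normal mice. Groups were of 10 mice. Tumor weight was taken from calipers as w = ab²/2, measured at least twice weekly. Matched non-tumor mice served as toxicity controls.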

Mus musculus [2] = assay: Antitumor activity against mouse advanced Lewis lung carcinoma allografted in BDF1 mouse assessed as disease cure at 22 mg/kg, ip administered as single dose on 7th day post-tumor implantation measured for 80 days post-drug treatment; type: functional, organism-based; design: dose 22 mg/kg; method in brief: as §1
[3] = Antitumor activity against mouse early Lewis lung carcinoma allografted in BDF1 mouse assessed as increase in host life span at 15 mg/kg, ip administered as single dose on 1 or 2 days post-tumor implantation; type: functional; conditions: route intraperitoneal
Method in brief: (§2)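 BDF1 mice (C57Blk/6 × DBA/2) implanted sc by trocar with ~40 mg Lewis lung tumor fragments from bacteriologically sterile donor tumors. Single ip dose on day 1 or 2, as a solution or suspension in water (CMC or gum acacia) or saline (HPC or Tween 80). Read-out is […]. Same-dose toxicity controls were run in nontumor-bearing mice.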

[4] = Antitumor activity against mouse advanced Lewis lung carcinoma allografted in BDF1 mouse assessed as increase in host life span at 22 mg/kg, ip administered as single dose on 7th day post-tumor implantation; type: functional; conditions: route intraperitoneal
Method in brief: (§3)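 BDF1 mice (C57Blk/6 × DBA/2) implanted sc by trocar with about 40 mg Lewis lung tumor fragments from bacteriologically sterile donors. Advanced-disease groups held tumors of about 400 mg by day 6-7, sized by caliper (w = ab²/2). Single ip injection on day 7, in water or saline vehicle, at or below the LD10 in normal mice. Tumors measured at least twice weekly.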

Mus musculus [5] = assay: Antitumor activity against mouse advanced Lewis lung carcinoma allografted in ip dosed BDF1 mouse assessed as complete regression of established tumor administered as single dose on day 6 or 7 post-tumor implantation; type: functional, organism-based; method in brief: as §1
[6] = Antitumor activity against mouse early Lewis lung carcinoma allografted in ip dosed BDF1 mouse assessed as disease cure administered as single dose on 1 or 2 days post-tumor implantation measured for 80 days post-drug treatment; type: functional
Method in brief: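 BDF1 mice implanted sc by trocar with ~40 mg Lewis lung fragments from sterile donor tumors. A single ip dose was given on day 1 or 2 after implant, in water or saline vehicle. Cures were scored in animals observed for at least 80 days after treatment. Drug-toxicity controls were matched non-tumor-bearing mice monitored for body weight and deaths.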

[7] = Antitumor activity against mouse early Lewis lung carcinoma allografted in BDF1 mouse assessed as increase in host life span at 10 mg/kg, ip administered as single dose on 1 or 2 days post-tumor implantation; type: functional; conditions: route intraperitoneal
Method in brief: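 Early disease: BDF1 mice carrying sc trocar implants of about 40 mg Lewis lung fragments. One ip dose given on day 1 or 2 after implant, in distilled water or saline, at ≤0.5 ml. Endpoints were % increase in life-span of dying animals and delay in days for the primary tumor to reach 1 g. Untreated controls served as reference.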

[8] = Antitumor activity against mouse early Lewis lung carcinoma allografted in BDF1 mouse assessed as time delay in tumor growth at 15 mg/kg, ip administered as single dose on 1 or 2 days post-tumor implantation; type: functional; conditions: route intraperitoneal
Method in brief: (§4)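 BDF1 mice (C57Blk/6 × DBA/2) implanted sc by trocar with ~40 mg Lewis lung tumor fragments from bacteriologically sterile donors. A single ip dose was given on day 1 or 2, as a solution or suspension in water or saline with suspending agent, at ≤0.5 ml. Tumors were measured by caliper at least twice weekly, with weight = ab²/2. Delay was taken as the days for the tumor to reach 1 g.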

[9] = Antitumor activity against mouse early Lewis lung carcinoma allografted in BDF1 mouse assessed as time delay in tumor growth at 10 mg/kg, ip administered as single dose on 1 or 2 days post-tumor implantation; type: functional; conditions: route intraperitoneal
Method in brief: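 Sc trocar implants of about 40 mg Lewis lung fragments in BDF1 mice. A single ip injection was given on day 1 or 2, in water or physiological saline, at ≤0.5 ml. Tumor size came from caliper length and width as w = ab²/2, measured at least twice weekly. Growth delay is the extra days taken to reach 1 g, compared with untreated controls.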

[10] = Ratio of ED50 for antitumor activity against mouse L1210 cells allografted in ip dosed mouse to LD10 for mouse
[11] = Antitumor activity against mouse early Lewis lung carcinoma allografted in BDF1 mouse assessed as increase in host life span at 210 mg/kg, ip administered as single dose on 1 or 2 days post-tumor implantation; type: functional; conditions: route intraperitoneal; method in brief: as §2
[12] = Antitumor activity against mouse early Lewis lung carcinoma allografted in BDF1 mouse assessed as increase in host life span at 315 mg/kg, ip administered as single dose on 1 or 2 days post-tumor implantation; type: functional; conditions: route intraperitoneal; method in brief: as §2
[13] = Antitumor activity against mouse early Lewis lung carcinoma allografted in BDF1 mouse assessed as time delay in tumor growth at 210 mg/kg, ip administered as single dose on 1 or 2 days post-tumor implantation; type: functional; conditions: route intraperitoneal; method in brief: as §4
[14] = Antitumor activity against mouse advanced Lewis lung carcinoma allografted in BDF1 mouse assessed as increase in host life span at 316 mg/kg, ip administered as single dose on 7th day post-tumor implantation; type: functional; conditions: route intraperitoneal; method in brief: as §3
Mus musculus [15] = assay: Antitumor activity against mouse advanced Lewis lung carcinoma allografted in BDF1 mouse assessed as disease cure at 316 mg/kg, ip administered as single dose on 7th day post-tumor implantation measured for 80 days post-drug treatment; type: functional, organism-based; design: dose 316 mg/kg; method in brief: as §1
[16] = Antitumor activity against mouse early Lewis lung carcinoma allografted in BDF1 mouse assessed as time delay in tumor growth at 315 mg/kg, ip administered as single dose on 1 or 2 days post-tumor implantation; type: functional; conditions: route intraperitoneal; method in brief: as §4
[17] = Antitumor activity against mouse early Lewis lung carcinoma allografted in BDF1 mouse assessed as time delay in tumor growth at 21 mg/kg, ip administered as single dose on 1 or 2 days post-tumor implantation; type: functional; conditions: route intraperitoneal; method in brief: as §4
Mus musculus [18] = assay: Antitumor activity against mouse advanced Lewis lung carcinoma allografted in BDF1 mouse assessed as disease cure at 33 mg/kg, ip administered as single dose on 7th day post-tumor implantation measured for 80 days post-drug treatment; type: functional, organism-based; design: dose 33 mg/kg; method in brief: as §1
[19] = Antitumor activity against mouse early Lewis lung carcinoma allografted in BDF1 mouse assessed as increase in host life span at 32 mg/kg, ip administered as single dose on 1 or 2 days post-tumor implantation; type: functional; conditions: route intraperitoneal; method in brief: as §2
[20] = Antitumor activity against mouse advanced Lewis lung carcinoma allografted in BDF1 mouse assessed as increase in host life span at 33 mg/kg, ip administered as single dose on 7th day post-tumor implantation; type: functional; conditions: route intraperitoneal; method in brief: as §3
[21] = Antitumor activity against mouse early Lewis lung carcinoma allografted in BDF1 mouse assessed as time delay in tumor growth at 32 mg/kg, ip administered as single dose on 1 or 2 days post-tumor implantation; type: functional; conditions: route intraperitoneal; method in brief: as §4
[22] = Antitumor activity against mouse advanced Lewis lung carcinoma allografted in ip dosed BDF1 mouse assessed as increase in host lifespan administered as single dose on day 6 or 7 post-tumor implantation; type: functional
Method in brief: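 Advanced Lewis lung model: about 40 mg fragments implanted sc by trocar into BDF1 mice, and mice with tumors of about 400 mg (day 6-7) selected. Tumor weight from calipers, w = ab²/2. Agent given as one ip dose in distilled water or physiological saline. Nontumor-bearing mice received matching doses as toxicity controls.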

[23] = Antitumor activity against mouse early Lewis lung carcinoma allografted in BDF1 mouse assessed as increase in host life span at 21 mg/kg, ip administered as single dose on 1 or 2 days post-tumor implantation; type: functional; conditions: route intraperitoneal; method in brief: as §2
[24] = Antitumor activity against mouse early Lewis lung carcinoma allografted in BDF1 mouse assessed as increase in host life span at 24 mg/kg, ip administered as single dose on 1 or 2 days post-tumor implantation; type: functional; conditions: route intraperitoneal; method in brief: as §2
[25] = Antitumor activity against mouse early Lewis lung carcinoma allografted in BDF1 mouse assessed as time delay in tumor growth at 36 mg/kg, ip administered as single dose on 1 or 2 days post-tumor implantation; type: functional; conditions: route intraperitoneal; method in brief: as §4
[26] = Antitumor activity against mouse early Lewis lung carcinoma allografted in BDF1 mouse assessed as time delay in tumor growth at 24 mg/kg, ip administered as single dose on 1 or 2 days post-tumor implantation; type: functional; conditions: route intraperitoneal; method in brief: as §4
[27] = Antitumor activity against mouse early Lewis lung carcinoma allografted in BDF1 mouse assessed as increase in host life span at 36 mg/kg, ip administered as single dose on 1 or 2 days post-tumor implantation; type: functional; conditions: route intraperitoneal; method in brief: as §2
[28] = Antitumor activity against mouse advanced Lewis lung carcinoma allografted in BDF1 mouse assessed as increase in host life span at 36 mg/kg, ip administered as single dose on 7th day post-tumor implantation; type: functional; conditions: route intraperitoneal; method in brief: as §3

Question: With `O=NN(CCCl)C(=O)NC1CSCSC1` as the compound, how does the Activity (Mus musculus [1]) read?
Answer: inactive

Question: And the Activity (Mus musculus [2])?
Answer: inactive

Question: And the ILS at 15 mg/kg [3]?
Answer: 42%

Question: And the ILS at 22 mg/kg [4]?
Answer: 36%

Question: What about the inhibition (Mus musculus [5]) of the same compound?
Answer: Active

Question: And the Activity [6]?
Answer: 10%

Question: And the ILS at 10 mg/kg [7]?
Answer: 24%

Question: And the Time [8]?
Answer: 4.5 days

Question: And the Time [9]?
Answer: 3.5 days

Question: What about the Ratio [10] of the same compound?
Answer: 0.3

Question: With `CC(C)(C)[C@H]1CC[C@H](NC(=O)N(CCCl)N=O)CC1` as the compound, how does the ILS at 210 mg/kg [11] read?
Answer: 24%

Question: And the Activity (Mus musculus [1])?
Answer: inactive

Question: And the ILS at 315 mg/kg [12]?
Answer: 19%

Question: What about the inhibition (Mus musculus [5]) of the same compound?
Answer: Active

Question: What about the Activity [6] of the same compound?
Answer: 10%

Question: What about the Time [13] of the same compound?
Answer: 4.1 days

Question: And the ILS at 316 mg/kg [14]?
Answer: 41%

Question: And the Activity (Mus musculus [15])?
Answer: inactive

Question: What about the Time [16] of the same compound?
Answer: 22 days

Question: What about the Ratio [10] of the same compound?
Answer: 0.6

Question: With `O=NN(CCF)C(=O)NC1CCS(=O)(=O)CC1` as the compound, how does the Activity (Mus musculus [1]) read?
Answer: inactive

Question: And the Time [17]?
Answer: 8.3 days

Question: What about the Activity (Mus musculus [18]) of the same compound?
Answer: inactive

Question: What about the ILS at 32 mg/kg [19] of the same compound?
Answer: 0%

Question: What about the ILS at 33 mg/kg [20] of the same compound?
Answer: 0%

Question: What about the inhibition (Mus musculus [5]) of the same compound?
Answer: inactive

Question: What about the Activity [6] of the same compound?
Answer: 10%

Question: And the Time [21]?
Answer: 15 days

Question: And the ILS [22]?
Answer: >25%

Question: What about the ILS at 21 mg/kg [23] of the same compound?
Answer: 18%

Question: And the Ratio [10]?
Answer: 0.3

Question: For `C[C@H]1CC[C@H](NC(=O)N(CCCl)N=O)CC1`, which Activity (Mus musculus [1]) is on record?
Answer: Active

Question: And the ILS at 24 mg/kg [24]?
Answer: 37%

Question: And the Time [25]?
Answer: 14 days

Question: And the Time [26]?
Answer: 6.5 days

Question: And the Activity [6]?
Answer: >50%

Question: What about the ILS at 36 mg/kg [27] of the same compound?
Answer: 44%

Question: And the ILS at 36 mg/kg [28]?
Answer: 46%

Question: And the Ratio [10]?
Answer: 0.4
